Results collected from several papers.
Target: Rho-associated protein kinase 1 (ROCK1, Homo sapiens, UniProt Q13464)

SMILES | observed | technique | concentration | remaining binding [%]
COc1ncc2cc3ccccc3nc2c1C#N | cell-free assay | competition with immobilised ligand | 5 µM | 84
COc1cnc(Nc2cccc(S(N)(=O)=O)c2)nc1N1CCN(c2ccccc2)C(=O)C1 | binding | competition with immobilised ligand | 1 µM | 43
Cc1cnc(Nc2ccc(C(=O)N3CCC(N4CCCC4)CC3)cc2)nc1-c1cc2ccccc2s1 | binding | competition with immobilised ligand | 1 µM | 7.7
CNC(=O)[C@@H]1CC[C@@H](n2c(-c3ccc4cnccc4c3)nc3ccc(C(=O)NCc4cccc(C(N)=O)c4)cc32)C1 | binding | competition with immobilised ligand | 1 µM | 100
Cc1c(NC(=O)c2cc(C(N)=O)nc3cc(F)ccc23)c(C(F)(F)F)nn1Cc1ccc(C#N)cc1 | cell-free assay | competition with immobilised ligand | 1 µM | 97
C[C@@H](c1ccc(-n2cnc3c(N)ncnc32)cc1)N1CCc2nn(C)c(Cc3ccccc3)c2C1=O | binding | competition with immobilised ligand | 0.1 µM | 85
O=C(c1ccc(Nc2ncc(Cl)c(-c3ccc(Cl)s3)n2)cc1)N1CCC(N2CCCC2)CC1 | binding | competition with immobilised ligand | 1 µM | 4.9
F[C@@H]1CCN(c2nccc(-c3cnn4ncccc34)n2)C1 | binding | – | 1 µM | 100
Cc1c(C(=O)O)cc(-c2ccc(C3CCNCC3)cc2)c2ccc(-c3ccc(C(F)(F)F)cc3)cc12 | binding | competition with immobilised ligand | 1 µM | 100
C[C@H]1CCN(c2nccc(-c3cnn4ncccc34)n2)C1 | binding | – | 1 µM | 81
O=C(Nc1c[nH]nc1C(=O)NC1CCNCC1)c1cc(F)cc(F)c1 | binding | competition with immobilised ligand | 1 µM | 98
CS(=O)(=O)N1CCCC(NC(=O)[C@H](CCC2CCCCC2)NC(=O)c2ccc(CNC(=O)c3cnc4ccccn34)cc2)C1 (stereo partly shown) | cell-free assay | competition with immobilised ligand | 0.1 µM | 100
FC(F)(F)Oc1cccc(-c2cnc3ccc(-c4ccncc4)nn23)c1 | binding | competition with immobilised ligand | 5 µM | 42
N[C@H]1CCN(c2nccc(-c3cnn4ncccc34)n2)C1 | binding | – | 1 µM | 73
CCC(=N\O)/C(C)=C/c1ccc(F)cc1 | cell-free assay | competition with immobilised ligand | 1 µM | 100
CN(C)c1ncc(F)c(-c2cnn3ncccc23)n1 | binding | – | 1 µM | 100
N#Cc1ccc(Nc2ccc3[nH]c(=O)[nH]c3c2)c(Cl)c1 | cell-free assay | competition with immobilised ligand | 1 µM | 100
O=C(c1ccc(Nc2nccc(-c3cc4ccccc4s3)n2)cc1)N1CCC(N2CCCC2)CC1 | binding | competition with immobilised ligand | 1 µM | 7.4
CC1CCCN1c1nccc(-c2cnn3ncccc23)n1 (stereo not shown) | binding | – | 1 µM | 100
CC(C)CC(=O)N1CCc2nc(-c3ccc(Br)cc3)nc(N(C)Cc3ccccc3)c2C1 | cell-free assay | competition with immobilised ligand | 0.1 µM | 78
CN(CCCC(F)(F)F)c1nccc(-c2cnn3ncccc23)n1 | binding | – | 1 µM | 100
C=CC(=O)N1CCC(C(=O)NCC(=O)N2CCN(c3nc(-c4cnc(N)nc4C(F)F)nc(N4CCOCC4)n3)CC2)CC1 | binding | competition with immobilised ligand | 1 µM | 100
